Test results taken from ChEMBL document CHEMBL3875169, “Synthesis, in vitro anticancer and antibacterial activities and in silico studies of new 4-substituted 1,2,3-triazole-coumarin hybrids” (Eur J Med Chem, 2016).
Values after ≈ are worked out from the molar mass of the structure shown.

Tests used:
[1] = Growth inhibition of human A549 cells after 72 hrs by MTT assay; type: functional, cell-based; settings: A549, 72 h
Summary of the method: (§1)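 Monolayers in DMEM with 10% FBS, 2 mM L-glutamine and penicillin/streptomycin, 37 °C, 5% CO2; 5000 cells/well seeded day 0. Compounds added as five 10-fold dilutions (0.01–100 µM), DMSO ≤0.1%, for 72 h. MTT absorbance converted to percentage growth (NIH formulas); IC50 by linear regression between bracketing concentrations, highest concentration reported with ">" when not reached. Quadruplicate points, three experiments.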

[2] = Growth inhibition of human HepG2 cells after 72 hrs by MTT assay; type: functional, cell-based; settings: HepG2, 72 h; summary of the method: as §1
[3] = Growth inhibition of human CFPAC-1 cells after 72 hrs by MTT assay; type: functional, cell-based; settings: CFPAC-1, 72 h; summary of the method: as §1
[4] = Growth inhibition of human HeLa cells after 72 hrs by MTT assay; type: functional, cell-based; summary of the method: as §1
[5] = Growth inhibition of human SW620 cells after 72 hrs by MTT assay; type: functional, cell-based; settings: SW-620, 72 h; summary of the method: as §1
[6] = Growth inhibition of human WI38 cells after 72 hrs by MTT assay; type: cell-based; settings: WI-38, 72 h; summary of the method: as §1
Staphylococcus aureus = test: Antibacterial activity against Staphylococcus aureus ATCC 25923 after 16 to 20 hrs by broth microdilution method; type: functional
Summary of the method: (§2)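 Broth microdilution per CLSI in cation (Ca2+, Mg2+)-adjusted Mueller-Hinton broth; compounds in serial two-fold dilutions, 256–0.25 µg/mL; direct colony suspension inoculum, final 5 x 10^5 CFU/mL; 35 ± 2 °C, 16–20 h, ambient air. MIC is the lowest concentration completely inhibiting visible growth versus growth control; with trailing, endpoint read at ≥80% growth reduction. E. coli ATCC 25922 and P. aeruginosa ATCC 27853 served as QC.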

Enterococcus faecalis = test: Antibacterial activity against Enterococcus faecalis after 16 to 20 hrs by broth microdilution method; type: functional; summary of the method: as §2
Pseudomonas aeruginosa = test: Antibacterial activity against Pseudomonas aeruginosa ATCC 27853 after 16 to 20 hrs by broth microdilution method; type: functional; summary of the method: as §2
Escherichia coli = test: Antibacterial activity against Escherichia coli ATCC 25925 after 16 to 20 hrs by broth microdilution method; type: functional; settings: read-out: MIC=>80; summary of the method: as §2
Acinetobacter baumannii = test: Antibacterial activity against Acinetobacter baumannii ATCC 19606 after 16 to 20 hrs by broth microdilution method; type: functional; summary of the method: as §2
Klebsiella pneumoniae = test: Antibacterial activity against ESBL-producing Klebsiella pneumoniae ATCC 27736 after 16 to 20 hrs by broth microdilution method; type: functional; summary of the method: as §2
HepG2 = test: Selectivity index, ratio of IC50 for […] cells to IC50 for human HepG2 cells; type: functional
[7] = Induction of apoptosis in human HepG2 cells assessed as late apoptotic cells at 2 times antiproliferative IC50 after 48 hrs by Annexin-V FITC/propidium iodide staining based fluorescence microscopic method (reference value: 0%); type: functional
[8] = Induction of apoptosis in human HepG2 cells assessed as viable cells at 2 times antiproliferative IC50 after 48 hrs by Annexin-V FITC/propidium iodide staining based fluorescence microscopic method (reference value: 94.2%); type: functional
[9] = Induction of apoptosis in human HepG2 cells assessed as early apoptotic cells at 2 times antiproliferative IC50 after 48 hrs by Annexin-V FITC/propidium iodide staining based fluorescence microscopic method (reference value: 0.6%); type: functional
[10] = Induction of apoptosis in human HepG2 cells assessed as secondary necrotic cells at 2 times antiproliferative IC50 after 48 hrs by Annexin-V FITC/propidium iodide staining based fluorescence microscopic method (reference value: 5.2%); type: functional
A549 = test: Selectivity index, ratio of IC50 for […] cells to IC50 for human A549 cells; type: functional

MIC80 (Staphylococcus aureus) [µg/mL]	MIC80 (Enterococcus faecalis) [µg/mL]	MIC80 (Pseudomonas aeruginosa) [µg/mL]	MIC (Escherichia coli) [µg/mL]	MIC80 (Acinetobacter baumannii) [µg/mL]	MIC80 (Klebsiella pneumoniae) [µg/mL]	SMILES	IC50 [1] [µM]	IC50 [2] [µM]	IC50 [3] [µM]	IC50 [4] [µM]	IC50 [5] [µM]	IC50 [6] [µM]	Ratio IC50 (HepG2)	Activity [7] [%]	Activity [8] [%]	Activity [9] [%]	Activity [10] [%]	Ratio IC50 (A549)
> 256	256 (≈ 560 µM)	> 256	> 256	> 256	> 256	O=c1cc(Cn2cc(CNS(=O)(=O)c3ccc([N+](=O)[O-])cc3)nn2)c2ccc(O)cc2o1	> 100	> 100	> 100	> 100	> 100	< 0.01						
> 256	64 (≈ 149 µM)	> 256	> 256	> 256	> 256	O=c1cc(Cn2cc(CNS(=O)(=O)c3ccc(F)cc3)nn2)c2ccc(O)cc2o1	88.5	76.7	> 100	> 100	> 100	24.9						
						O=c1cc(Cn2cc(Cn3ccc4cc(I)ccc43)nn2)c2ccc(O)cc2o1	28.6	8.57	29.9	14.2	34.3		3	9.2	85	5.8	0	
						CCCCCCc1cn(Cc2cc(=O)oc3cc(O)ccc23)nn1	66.2	61.6	> 100	59	> 100	58.5						
> 256	32 (≈ 68.8 µM)	> 256	> 256	> 256	> 256	O=c1cc(Cn2cc(CNS(=O)(=O)c3ccc(F)cc3Cl)nn2)c2ccc(O)cc2o1	91.9	74.8	> 100	74.9	> 100	1.45						
256 (≈ 600 µM)	64 (≈ 150 µM)	> 256	> 256	> 256	> 256	Cc1ccc(S(=O)(=O)NCc2cn(Cc3cc(=O)oc4cc(O)ccc34)nn2)cc1	46.4	29.8	68.9	55.7	92.2	0.03						
						O=c1cc(Cn2cc(-c3cc(F)cc(F)c3)nn2)c2ccc(O)cc2o1	21.1	38.9	> 100	27.6	66.7							>4
> 256	32 (≈ 76.5 µM)	> 256	> 256	> 256	> 256	O=c1cc(Cn2cc(CSC(=S)N3CCOCC3)nn2)c2ccc(O)cc2o1	70.2	99.4	56.3	40.8	≥ 100	59.1						
> 256	64 (≈ 144 µM)	> 256	> 256	> 256	> 256	CCCC1CCC(c2ccc(-c3cn(Cc4cc(=O)oc5cc(O)ccc45)nn3)cc2)CC1 (stereo unspecified)	41	30.4	52.8	34.3	37.5	7.91						
> 256	16 (≈ 38.3 µM)	> 256	> 256	> 256	> 256	O=c1cc(Cn2cc(CSC(=S)N3CCNCC3)nn2)c2ccc(O)cc2o1	96	> 100	> 100	> 100	> 100	> 100						
> 256	16 (≈ 39.7 µM)	> 256	> 256	> 256	> 256	CCCCCCc1ccc(-c2cn(Cc3cc(=O)oc4cc(O)ccc34)nn2)cc1	8.87	9.16	> 100	8.73	36.8	14						
> 256	256 (≈ 720 µM)	> 256	> 256	> 256	> 256	CCCCCCCCc1cn(Cc2cc(=O)oc3cc(O)ccc23)nn1	46	34.2	62.6	35.1	50.9	43.4						
						O=c1cc(Cn2cc(CCc3ccccc3)nn2)c2ccc(O)cc2o1	24.8	50.5	> 100	35.1	84.4							>4
